Test results taken from ChEMBL document CHEMBL1287651, “Synthesis and in vitro antibacterial activity of fluoroquinolone derivatives containing 3-(N'-alkoxycarbamimidoyl)-4-(alkoxyimino) pyrrolidines” (2010).
Converted amounts (≈) assume the structure as drawn.

How the values were obtained:
Assay type in all cases: functional
[1] = system: Staphylococcus aureus; assay: Antibacterial activity against Staphylococcus aureus ATCC […] after 18 to 24 hrs by twofold serial dilution method
Method in brief: (§1)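 MIC determined by the standard twofold serial dilution method on agar media, screening against Gram-positive and Gram-negative strains. Levofloxacin and gemifloxacin were run alongside as reference drugs.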

[2] = system: Staphylococcus aureus; assay: Antibacterial activity against methicillin-resistant Staphylococcus aureus 08-1 after 18 to 24 hrs by twofold serial dilution method
Method in brief: (§2)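 Standard twofold serial agar dilution method on agar media for MIC determination. Screened against representative Gram-positive and Gram-negative strains. Levofloxacin and GMFX served as control drugs.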

[3] = system: Staphylococcus aureus; assay: Antibacterial activity against methicillin-sensitive Staphylococcus aureus 08-2 after 18 to 24 hrs by twofold serial dilution method; method in brief: as §2
[4] = system: Staphylococcus epidermidis; assay: Antibacterial activity against methicillin-resistant Staphylococcus epidermidis 09-2 after 18 to 24 hrs by twofold serial dilution method; method in brief: as §2
[5] = system: Staphylococcus epidermidis; assay: Antibacterial activity against methicillin-resistant Staphylococcus epidermidis 09-3 after 18 to 24 hrs by twofold serial dilution method; method in brief: as §2
[6] = system: Staphylococcus epidermidis; assay: Antibacterial activity against methicillin-resistant Staphylococcus epidermidis 09-4 after 18 to 24 hrs by twofold serial dilution method; method in brief: as §2
[7] = system: Staphylococcus epidermidis; assay: Antibacterial activity against methicillin-sensitive Staphylococcus epidermidis 09-3 after 18 to 24 hrs by twofold serial dilution method; method in brief: as §2
[8] = system: Staphylococcus epidermidis; assay: Antibacterial activity against methicillin-sensitive Staphylococcus epidermidis 09-6 after 18 to 24 hrs by twofold serial dilution method; method in brief: as §2
[9] = system: Streptococcus pneumoniae; assay: Antibacterial activity against Streptococcus pneumoniae 08-2 after 18 to 24 hrs by twofold serial dilution method; method in brief: as §1
[10] = system: Streptococcus pneumoniae; assay: Antibacterial activity against Streptococcus pneumoniae 08-4 after 18 to 24 hrs by twofold serial dilution method; method in brief: as §1
[11] = system: Enterococcus faecium; assay: Antibacterial activity against Enterococcus faecium 08-2 after 18 to 24 hrs by twofold serial dilution method; method in brief: as §1
[12] = system: Enterococcus faecium; assay: Antibacterial activity against Enterococcus faecium 08-7 after 18 to 24 hrs by twofold serial dilution method; method in brief: as §1
[13] = system: Enterococcus faecalis; assay: Antibacterial activity against Enterococcus faecalis 08-10 after 18 to 24 hrs by twofold serial dilution method; method in brief: as §1
[14] = system: Enterococcus faecalis; assay: Antibacterial activity against Enterococcus faecalis 08-12 after 18 to 24 hrs by twofold serial dilution method; method in brief: as §1
[15] = system: Escherichia coli; assay: Antibacterial activity against Escherichia coli ATCC 25922 after 18 to 24 hrs by twofold serial dilution method; method in brief: as §1
[16] = system: Escherichia coli; assay: Antibacterial activity against Escherichia coli 08-21 after 18 to 24 hrs by twofold serial dilution method; method in brief: as §1
[17] = system: Escherichia coli; assay: Antibacterial activity against Escherichia coli 08-22 after 18 to 24 hrs by twofold serial dilution method; method in brief: as §1
[18] = system: Klebsiella pneumoniae; assay: Antibacterial activity against Klebsiella pneumoniae 09-21 after 18 to 24 hrs by twofold serial dilution method; method in brief: as §1
[19] = system: Klebsiella pneumoniae; assay: Antibacterial activity against Klebsiella pneumoniae 09-22 after 18 to 24 hrs by twofold serial dilution method; method in brief: as §1
[20] = system: Klebsiella pneumoniae; assay: Antibacterial activity against Klebsiella pneumoniae 09-23 after 18 to 24 hrs by twofold serial dilution method; method in brief: as §1
[21] = system: Pseudomonas aeruginosa; assay: Antibacterial activity against Pseudomonas aeruginosa ATCC 27853 after 18 to 24 hrs by twofold serial dilution method; method in brief: as §1
[22] = system: Pseudomonas aeruginosa; assay: Antibacterial activity against Pseudomonas aeruginosa 09-32 after 18 to 24 hrs by twofold serial dilution method; method in brief: as §1
[23] = system: Pseudomonas aeruginosa; assay: Antibacterial activity against Pseudomonas aeruginosa 09-33 after 18 to 24 hrs by twofold serial dilution method; method in brief: as §1
[24] = system: Pseudomonas aeruginosa; assay: Antibacterial activity against Pseudomonas aeruginosa 09-34 after 18 to 24 hrs by twofold serial dilution method; method in brief: as §1
[25] = system: Pseudomonas aeruginosa; assay: Antibacterial activity against Pseudomonas aeruginosa 09-35 after 18 to 24 hrs by twofold serial dilution method; method in brief: as §1

SMILES	MIC [1] [µg/mL]	MIC [2] [µg/mL]	MIC [3] [µg/mL]	MIC [4] [µg/mL]	MIC [5] [µg/mL]	MIC [6] [µg/mL]	MIC [7] [µg/mL]	MIC [8] [µg/mL]	MIC [9] [µg/mL]	MIC [10] [µg/mL]	MIC [11] [µg/mL]	MIC [12] [µg/mL]	MIC [13] [µg/mL]	MIC [14] [µg/mL]	MIC [15] [µg/mL]	MIC [16] [µg/mL]	MIC [17] [µg/mL]	MIC [18] [µg/mL]	MIC [19] [µg/mL]	MIC [20] [µg/mL]	other results
CCO/N=C1\CN(c2c(F)cc3c(=O)c(C(=O)O)cn(C4CC4)c3c2F)CC1/C(N)=N\OC (stereo not given)	0.125 (≈ 0.27 µM)	0.25 (≈ 0.539 µM)	0.125 (≈ 0.27 µM)	0.25 (≈ 0.539 µM)	0.125 (≈ 0.27 µM)	0.5 (≈ 1.08 µM)	0.25 (≈ 0.539 µM)	0.25 (≈ 0.539 µM)	32 (≈ 69 µM)	0.25 (≈ 0.539 µM)	> 128	0.25 (≈ 0.539 µM)	32 (≈ 69 µM)	> 128	64 (≈ 138 µM)	> 128	> 128	> 128	0.25 (≈ 0.539 µM)	> 128	MIC [21]: 8 µg/mL (≈ 17.3 µM); MIC [22]: 16 µg/mL (≈ 34.5 µM); MIC [23]: > 128 µg/mL; MIC [24]: > 128 µg/mL; MIC [25]: 16 µg/mL (≈ 34.5 µM)
CCO/N=C(/N)C1CN(c2c(F)cc3c(=O)c(C(=O)O)cn(C4CC4)c3c2F)C/C1=N\OC (stereo not given)	0.06 (≈ 0.129 µM)	0.06 (≈ 0.129 µM)	0.06 (≈ 0.129 µM)	0.06 (≈ 0.129 µM)	0.06 (≈ 0.129 µM)	0.06 (≈ 0.129 µM)	0.06 (≈ 0.129 µM)	0.06 (≈ 0.129 µM)	32 (≈ 69 µM)	1 (≈ 2.16 µM)	> 128	> 128	> 128	> 128	> 128	> 128	> 128	> 128	2 (≈ 4.32 µM)	> 128	MIC [21]: > 128 µg/mL; MIC [22]: > 128 µg/mL; MIC [23]: > 128 µg/mL; MIC [24]: > 128 µg/mL; MIC [25]: > 128 µg/mL
CO/N=C1\CN(c2c(F)cc3c(=O)c(C(=O)O)cn(CCF)c3c2F)CC1/C(N)=N\O (stereo not given)	1 (≈ 2.27 µM)	1 (≈ 2.27 µM)	> 128	> 128	1 (≈ 2.27 µM)	0.5 (≈ 1.13 µM)	0.5 (≈ 1.13 µM)	1 (≈ 2.27 µM)	1 (≈ 2.27 µM)	> 128	> 128	> 128	> 128	> 128	> 128	> 128	> 128	> 128	> 128	> 128	MIC [21]: > 128 µg/mL; MIC [22]: > 128 µg/mL; MIC [23]: > 128 µg/mL; MIC [24]: > 128 µg/mL; MIC [25]: > 128 µg/mL
CCO/N=C1\CN(c2c(F)cc3c(=O)c(C(=O)O)cn(CCF)c3c2F)CC1/C(N)=N\O (stereo not given)	0.5 (≈ 1.1 µM)	0.5 (≈ 1.1 µM)	0.5 (≈ 1.1 µM)	4 (≈ 8.78 µM)	0.5 (≈ 1.1 µM)	0.5 (≈ 1.1 µM)	0.5 (≈ 1.1 µM)	0.5 (≈ 1.1 µM)	4 (≈ 8.78 µM)	0.5 (≈ 1.1 µM)	> 128	> 128	4 (≈ 8.78 µM)	> 128	128 (≈ 281 µM)	> 128	> 128	> 128	4 (≈ 8.78 µM)	> 128	MIC [21]: 8 µg/mL (≈ 17.6 µM); MIC [22]: 16 µg/mL (≈ 35.1 µM); MIC [23]: > 128 µg/mL; MIC [24]: > 128 µg/mL; MIC [25]: 16 µg/mL (≈ 35.1 µM)
CO/N=C1\CN(c2c(F)cc3c(=O)c(C(=O)O)cn(CCF)c3c2F)CC1/C(N)=N\OC (stereo not given)	0.125 (≈ 0.274 µM)	0.125 (≈ 0.274 µM)	0.25 (≈ 0.549 µM)	2 (≈ 4.39 µM)	0.125 (≈ 0.274 µM)	0.125 (≈ 0.274 µM)	0.25 (≈ 0.549 µM)	0.25 (≈ 0.549 µM)	4 (≈ 8.78 µM)	2 (≈ 4.39 µM)	> 128	> 128	64 (≈ 141 µM)	> 128	128 (≈ 281 µM)	> 128	> 128	> 128	4 (≈ 8.78 µM)	> 128	MIC [21]: 32 µg/mL (≈ 70.3 µM); MIC [22]: 64 µg/mL (≈ 141 µM); MIC [23]: > 128 µg/mL; MIC [24]: > 128 µg/mL; MIC [25]: 64 µg/mL (≈ 141 µM)
CCO/N=C1\CN(c2c(F)cc3c(=O)c(C(=O)O)cn(CCF)c3c2F)CC1/C(N)=N\OC (stereo not given)	2 (≈ 4.26 µM)	4 (≈ 8.52 µM)	> 128	> 128	0.25 (≈ 0.533 µM)	0.125 (≈ 0.266 µM)	0.25 (≈ 0.533 µM)	0.25 (≈ 0.533 µM)	> 128	> 128	> 128	> 128	> 128	> 128	> 128	> 128	> 128	> 128	> 128	> 128	MIC [21]: > 128 µg/mL; MIC [22]: > 128 µg/mL; MIC [23]: > 128 µg/mL; MIC [24]: > 128 µg/mL; MIC [25]: > 128 µg/mL
